An excerpt weighted towards active compounds, which were near 2.9% of everything screened.
Apaf-1 inh: inhibitors of human Apaf-1 apoptosome | O14727 | reconstituted apoptosome caspase-3 activity, DEVD-Rh110 fluorescence | inhibition, % at 20 µM | 0.71% of 330,000 active; active means inhibition of at least 40% at 20 µM
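System – cell-free apoptosome with Apaf-1, procaspase-3 and caspase-9 · Buffer or medium – pH 7.5 Hepes buffer with CHAPS, BSA, DTT · Also added – cytochrome c with DEVD-Rh110 · Times – 30 min compound preincubation, 50 min activation, room temperature · Technique – Rh110 fluorescence intensity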
MEKK2 WT-MEK5: raises or lowers MEK5 binding to wildtype human MEKK2 PB1 domain. Q9Y2U5. bead flow cytometry, Alexa488-MEK5 binding to MEKK2 WT; actives lie on both sides. binding response (% of control), % at 10 µM. 1.1% of 290,000 active; in the data active means binding response below about 67% or above about 130%
UBC13 polyUb: human UBC13 polyubiquitination inhibition; P61088; inhibition, % at 20 µM; 0.47% of 330,000 active; UBC13 polyubiquitin chain formation, TR-FRET; AID 485273; in the data active means inhibition above about 45%, passing the limit was not always enough
Target sequence (P61088 whole entry, looked up): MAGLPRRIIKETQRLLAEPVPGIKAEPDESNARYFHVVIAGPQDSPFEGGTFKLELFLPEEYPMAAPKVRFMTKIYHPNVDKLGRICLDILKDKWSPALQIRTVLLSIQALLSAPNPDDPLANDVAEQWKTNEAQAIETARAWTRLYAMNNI
MEKK2 mut-MEK5: signal of MEK5 binding to mutant human MEKK2 PB1 domain. bead flow cytometry, Alexa488-MEK5 binding to MEKK2 mutant. percent response, % at 10 µM. 0.35% of 290,000 active. AID 1530; in the data active means percent response above about 24%, passing the limit was not always enough
MEKK3 PB1 HTS: MEKK3-MEK5 PB1 interaction, increase or decrease | Q99759 | bead-based flow cytometry, Alexa488-MEK5 binding to MEKK3; actives lie on both sides; 0 = blocked by unlabeled MEK5, 100 = vehicle | binding response (% of control), % at 10 µM | 1.4% of 290,000 active;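 active means binding response more than 3 SD above or below the average of its plate-row segment, actives on both sides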;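 further: Alexa488 bead fluorescence after subtracting the streptavidin-only scavenger bead signal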
Target sequence (Q99759 whole entry, looked up): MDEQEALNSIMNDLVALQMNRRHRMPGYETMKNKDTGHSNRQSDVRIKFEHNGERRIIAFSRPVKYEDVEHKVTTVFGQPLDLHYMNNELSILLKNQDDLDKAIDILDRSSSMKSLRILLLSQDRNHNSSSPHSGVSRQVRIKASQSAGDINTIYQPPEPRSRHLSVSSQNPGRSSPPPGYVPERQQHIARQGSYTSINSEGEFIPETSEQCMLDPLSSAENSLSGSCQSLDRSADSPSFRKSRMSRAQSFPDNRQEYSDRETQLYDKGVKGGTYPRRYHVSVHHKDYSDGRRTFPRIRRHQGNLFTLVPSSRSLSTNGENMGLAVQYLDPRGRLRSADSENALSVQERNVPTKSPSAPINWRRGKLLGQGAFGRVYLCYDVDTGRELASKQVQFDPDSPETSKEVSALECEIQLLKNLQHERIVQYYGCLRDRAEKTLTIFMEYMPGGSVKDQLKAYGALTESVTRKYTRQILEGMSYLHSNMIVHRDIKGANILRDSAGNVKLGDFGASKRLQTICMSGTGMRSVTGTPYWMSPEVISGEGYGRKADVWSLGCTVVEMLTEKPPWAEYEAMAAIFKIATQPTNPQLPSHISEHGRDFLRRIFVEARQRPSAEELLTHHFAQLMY
MEKK2wt confirm: raises or lowers MEK5 binding to wildtype human MEKK2, retest; bead flow cytometry, Alexa488-MEK5 binding to MEKK2 WT; actives lie on both sides; AID 1892; 2.4% of 5,900 active; shares compounds with MEKK3 PB1 HTS; binding response (% of control), % at 10 µM; in the data active means binding response below about 16% or above about 210%; inactive means in between
MEKK2mut-MEK5: signal of MEK5 binding to mutant human MEKK2, retest. shares compounds with MEKK3 PB1 HTS. bead flow cytometry, Alexa488-MEK5 binding to MEKK2 mutant. percent response, % at 10 µM. 2% of 5,900 active. AID 1893; in the data active means percent response mostly above about 71%, no sharp cut-off; inactive means mostly below about 38%;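 further: higher means compound restores mutant binding toward wildtype level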
MEKK3 confirm: confirmation of inhibitors of MEK5 binding to human MEKK3; shares compounds with MEKK3 PB1 HTS; bead flow cytometry, Alexa488-MEK5 binding to MEKK3; active compounds read low; binding response (% of control), % at 10 µM; 1.8% of 5,900 active; AID 1894;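 active means binding response below 72% of control, or above a set upper limit, though filed actives all read lower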;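 further: lower values mean stronger disruption of MEK5 binding to MEKK3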
Each line names hits and unclear results; the compound was inactive in the other large screens (follow-up assays come after a bar, where shown); ! = a repeat was not active; [ ] = dose if it differs, or a comment.

Cc1occc1-c1nnc(SCC(=O)c2ccc(Cl)cc2)n1CC1CCCO1 (stereo not given)	MEKK2 WT-MEK5 3.0[inhibitor], MEKK3 PB1 HTS 2.0[inhibitor] | MEKK2wt confirm inactive | MEKK2mut-MEK5 inactive | MEKK3 confirm inactive
COc1ccc([N+](=O)[O-])cc1NC1CCCCC1	MEKK3 PB1 HTS 128 | MEKK2wt confirm inactive | MEKK2mut-MEK5 inactive | MEKK3 confirm inactive
CC(=O)Nc1ccc(-c2nnc(SCC(=O)n3c4c(c5ccccc53)CCCC4)n2C)cc1	none (no result: Apaf-1 inh, UBC13 polyUb)
C=CCc1cccc2cc(C(=O)Nc3ccc(CC(=O)O)cc3)c(=O)oc12	MEKK3 PB1 HTS 139 | MEKK2wt confirm inactive | MEKK2mut-MEK5 inactive | MEKK3 confirm inactive
CSc1nnc(-c2ccco2)n1-c1ccccc1	MEKK3 PB1 HTS 123.0 | MEKK2wt confirm inactive | MEKK2mut-MEK5 inactive | MEKK3 confirm inactive
CCN(CC)S(=O)(=O)c1ccc(C)c(NC(=O)Cn2c(=O)cnc3ccccc32)c1	MEKK3 PB1 HTS 160 | MEKK2wt confirm inactive | MEKK2mut-MEK5 inactive | MEKK3 confirm inactive
CCOC(=O)c1c(NC(=O)Cn2cnc([N+](=O)[O-])n2)sc2c1CCCC2	MEKK3 PB1 HTS 130.0 | MEKK2wt confirm inactive | MEKK2mut-MEK5 inactive | MEKK3 confirm inactive
O=C(NCC(=O)N(c1ccccc1)C(C(=O)NCC1CCCO1)c1ccccc1)c1ccco1 (stereo not given)	MEKK3 PB1 HTS 125 | MEKK2wt confirm inactive | MEKK2mut-MEK5 inactive | MEKK3 confirm inactive
Oc1ccccc1CNc1ccc2c(c1)OCCO2	none
O=C(COC(=O)/C=C/c1cccc(Cl)c1)NCCC1=CCCCC1	MEKK3 PB1 HTS 130 | MEKK2wt confirm inactive | MEKK2mut-MEK5 inactive | MEKK3 confirm inactive
Cc1cc(C(=O)COc2ccc3ccc(=O)oc3c2)c(C)n1Cc1cccs1	MEKK3 PB1 HTS 142.0 | MEKK2wt confirm inactive | MEKK2mut-MEK5 inactive | MEKK3 confirm inactive
CN1c2ccccc2C(O)=C(C(=S)Nc2ccc(F)c(Cl)c2)S1(=O)=O	MEKK3 PB1 HTS 130.0 | MEKK2wt confirm inactive | MEKK2mut-MEK5 inactive | MEKK3 confirm inactive
CCN(c1ccccc1)c1nc(=O)c2cccnc2s1	none
COc1ccc(/C=N/NC(=S)NC2CCS(=O)(=O)C2)cc1OC (stereo not given)	MEKK3 PB1 HTS 123 | MEKK2wt confirm inactive | MEKK2mut-MEK5 inactive | MEKK3 confirm inactive
CCOc1ccc(CN(C)C(=O)CNC(=O)c2sc3ccccc3c2Cl)cc1	none (no result: MEKK2 WT-MEK5, MEKK2 mut-MEK5, MEKK3 PB1 HTS)
CCOC(=O)/C(C#N)=C/c1ccc(OCC(=O)Nc2ccc(OC)cc2)c(OC)c1	MEKK3 PB1 HTS 124.0 | MEKK2wt confirm inactive | MEKK2mut-MEK5 inactive | MEKK3 confirm inactive
CCC(C)NC(=O)c1ccc(N2CC3CC(C2)c2cccc(=O)n2C3)c(NC(=O)c2ccc(Br)o2)c1 (stereo not given)	none
CCN(CC)CCCNC(=O)c1cn(CCOC)c(=O)c2c1c1ccccc1n2C	MEKK3 PB1 HTS 34[inhibitor] | MEKK2wt confirm inactive | MEKK2mut-MEK5 inactive | MEKK3 confirm inactive
Cc1cccc(-c2sc(Nc3ccccc3)n[n+]2-c2ccccc2)c1	none (no result: MEKK2 WT-MEK5, MEKK2 mut-MEK5, MEKK3 PB1 HTS)
Cc1[nH]c2ccc(C(=O)NCCCN3CCCCC3)cc2c1C	none
Cc1cccc(-c2nc(NCCCN(C)C)c3ccccc3n2)c1	MEKK2 WT-MEK5 135.0 | MEKK2wt confirm inactive | MEKK2mut-MEK5 inactive | MEKK3 confirm inactive
Cc1cccc2sc(N(CCCN(C)C)C(=O)CCc3ccccc3)nc12	none
O=C(Cc1c(F)cccc1Cl)Nc1ccc(S(=O)(=O)NCC2CCCO2)cc1 (stereo not given)	none
CN(/N=C/c1cccnc1)C1=NS(=O)(=O)c2ccccc21	none (no result: Apaf-1 inh, UBC13 polyUb)
CC1=C[C@@H](C)[C@@H](c2ccccc2)OC1=O	MEKK3 PB1 HTS 78.0[inhibitor] | MEKK2wt confirm inactive | MEKK2mut-MEK5 inactive | MEKK3 confirm inactive
COc1ccccc1CNC(=O)CSc1ccc(C)cc1	MEKK3 PB1 HTS 145 | MEKK2wt confirm inactive | MEKK2mut-MEK5 inactive | MEKK3 confirm inactive
CSCCC(NC(N)=O)C(=O)Nc1cccc(S(=O)(=O)N2CCOCC2)c1 (stereo not given)	MEKK3 PB1 HTS 72[inhibitor] | MEKK2wt confirm inactive | MEKK2mut-MEK5 inactive | MEKK3 confirm inactive
CCOc1ccc(C(=O)Nc2ccc3nc(N4CCN(CC)CC4)cc(C)c3c2)cc1	MEKK2 WT-MEK5 148.0 | MEKK2wt confirm inactive | MEKK2mut-MEK5 inactive | MEKK3 confirm inactive
C=CCN1C(=O)C(CC(=O)NCC)SC1=Nc1ccccc1CC (stereo not given)	none
Cc1nn(C)cc1S(=O)(=O)NCc1ccccc1Cl	none
CN(CC(=O)NCCc1ccc(F)cc1)Cc1cccc(Cl)c1	MEKK2 WT-MEK5 6.0[inhibitor], MEKK3 PB1 HTS 5.0[inhibitor] | MEKK2wt confirm inactive | MEKK2mut-MEK5 inactive | MEKK3 confirm inactive
C/C(=N\NC(=O)c1cc(-c2cccc([N+](=O)[O-])c2)n[nH]1)c1ccccc1O	none (no result: Apaf-1 inh, UBC13 polyUb)
CCOc1cccc(C(=O)NC(=S)Nc2cccc(C)c2)c1	MEKK3 PB1 HTS 130.0 | MEKK2wt confirm inactive | MEKK2mut-MEK5 inactive | MEKK3 confirm inactive
CN(CCO)c1ccc(C=NNc2ccc([N+](=O)[O-])cc2S(=O)(=O)Nc2ccccc2C(=O)O)cc1	none (no result: MEKK2 WT-MEK5, MEKK2 mut-MEK5, MEKK3 PB1 HTS)
C=CCn1c(NS(=O)(=O)c2ccccc2)c(S(=O)(=O)c2ccc(C)cc2)c2nc3ccccc3nc21	none (no result: Apaf-1 inh, UBC13 polyUb)
O=C(NCCCN1CCCC1)c1ccc2c(c1)N(Cc1ccc(F)cc1)C(=O)c1ccccc1S2=O (stereo not given)	none
CCN1/C(=C/C=C/C=C/c2sc3ccccc3[n+]2CC)Sc2ccccc21	Apaf-1 inh 80, MEKK2 WT-MEK5 15[inhibitor], UBC13 polyUb inconclusive, MEKK3 PB1 HTS 18[inhibitor] | MEKK2wt confirm inactive | MEKK2mut-MEK5 inactive | MEKK3 confirm 26
CN1CCc2nc(SCc3ccc(C(C)(C)C)cc3)c(C#N)cc2C1	MEKK2 WT-MEK5 142 | MEKK2wt confirm inactive | MEKK2mut-MEK5 inactive | MEKK3 confirm inactive
COc1ccc2oc(C(=O)OCC(=O)Nc3ccc(C(=O)N(C)C)cc3)c(C)c2c1	none
Cn1c(SCC(=O)Nc2ccccc2)nnc1-c1ccc2nonc2c1	none
Cc1ccc2sc(N(CCCN(C)C)C(=O)c3nc4ccccc4s3)nc2c1C	MEKK2 WT-MEK5 144 | MEKK2wt confirm inactive | MEKK2mut-MEK5 inactive | MEKK3 confirm inactive
COc1cccc(CN(C)C(=O)c2ccc(OCC(=O)Nc3cccc(C(F)(F)F)c3)c(OC)c2)c1	none (no result: MEKK2 WT-MEK5, MEKK2 mut-MEK5, MEKK3 PB1 HTS)
Clc1ccc(-c2cc(CSc3ccccc3)on2)cc1	none
CCC(C)NC(=O)CCC(=O)Nc1ccc2nc(N3CC(C)CC(C)C3)cc(C)c2c1 (stereo not given)	MEKK2 WT-MEK5 9.0, MEKK2 mut-MEK5 90.0 | MEKK2wt confirm inactive | MEKK2mut-MEK5 inactive | MEKK3 confirm inactive
